Four compounds from ChEMBL document CHEMBL4732057, “Design, synthesis and biological evaluation of second-generation benzoylpiperidine derivatives as reversible monoacylglycerol lipase (MAGL) inhibitors” (Eur J Med Chem, 2021) can be followed below.

Data set [1] concerns OVCAR-3. The data set can be described thus: Antiproliferative activity against human OVCAR3 cells as reduction in cell growth measured after 96 hrs by Celltiter-glo luminescent assay. It counts as functional, cell-based. The note with it: OVCAR-3, 96 h. The method in brief: (§1)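 Cell lines kept at 37 °C, 5% CO2; 5 × 10^2 cells per well, compound added the day after seeding at 200 to 0.02 µM. Viability read after 96 h by CellTiter-Glo luminescence. IC50 from logistic dose-response curves, in triplicate; error bars are SD.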
A general note: Cellular ATP, detected with luciferase, serves as a proxy for viable cell number.

Data set [2] addresses T1, Monoglyceride lipase (Homo sapiens, UniProt Q99685).
T1 sequence (Q99685 whole entry): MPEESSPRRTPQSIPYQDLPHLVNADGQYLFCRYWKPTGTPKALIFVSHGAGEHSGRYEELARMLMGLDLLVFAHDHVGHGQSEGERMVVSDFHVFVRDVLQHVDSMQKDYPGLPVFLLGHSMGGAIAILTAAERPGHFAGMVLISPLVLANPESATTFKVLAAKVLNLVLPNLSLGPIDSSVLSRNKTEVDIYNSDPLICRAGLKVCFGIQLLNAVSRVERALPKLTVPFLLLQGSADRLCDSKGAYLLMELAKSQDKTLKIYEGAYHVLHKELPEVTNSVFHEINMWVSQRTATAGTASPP
The data set can be described thus: Inhibition of MAGL in human U937 cells assessed as reduction in [3H]glycerol formation using [1,2,3-3H]2-OG as substrate incubated for 15 mins by liquid scintillation spectroscopy. It counts as cell-based, U-937. The method in brief: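 Intact U937 cells (1.0 × 10^6) in Tris-HCl 10 mM, EDTA 1 mM, 0.1% BSA, pH 8, given compound at 37 °C. Then 15 min at 37 °C with shaking. MAGL: 10 µM 2-OG plus 0.5 nM [3H]2-OG. FAAH: 1 µM AEA plus 2 nM [3H]AEA. Aqueous-phase tritium counted; three experiments in triplicate.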

For data set [3], the target named is Cannabinoid receptor 1 (CB1) (Homo sapiens, UniProt P21554). The data set can be described thus: Displacement of [3H]CP55940 from human CB1 receptor at 10 uM incubated for 90 mins by radioligand binding assay. The note with it: probe [3H]CP55940. The method in brief: (§2)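 Membranes expressing hCB1 or hCB2 in 50 mM Tris-HCl, 2.5 mM EDTA, 5 mM MgCl2, 0.5% BSA, pH 7.4, incubated with compound and 0.5 nM [3H]CP55,940 for 90 min at 30 °C. Nonspecific binding with 10 µM […]; filtered and counted. Screening at 10 µM; two experiments in triplicate.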
Chain of Cannabinoid receptor 1 (CB1) (P21554 whole entry): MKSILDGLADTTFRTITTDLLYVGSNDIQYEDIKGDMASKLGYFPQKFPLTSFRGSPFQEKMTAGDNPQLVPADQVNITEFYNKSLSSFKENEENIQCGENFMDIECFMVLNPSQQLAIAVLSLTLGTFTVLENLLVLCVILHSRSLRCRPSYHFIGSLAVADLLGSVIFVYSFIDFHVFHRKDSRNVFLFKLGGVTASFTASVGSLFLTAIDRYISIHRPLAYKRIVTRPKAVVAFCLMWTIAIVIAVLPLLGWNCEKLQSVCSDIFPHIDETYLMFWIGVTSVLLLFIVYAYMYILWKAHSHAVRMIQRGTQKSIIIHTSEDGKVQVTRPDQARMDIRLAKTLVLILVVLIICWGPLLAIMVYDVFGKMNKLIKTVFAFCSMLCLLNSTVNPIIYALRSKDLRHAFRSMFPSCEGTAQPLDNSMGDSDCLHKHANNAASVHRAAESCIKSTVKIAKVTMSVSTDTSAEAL
(In general: Loss of bound radioactivity is the signal in a displacement assay; it reports binding, not function.)

Data set [4] deals with T2, Monoacylglycerol lipase ABHD6 (Homo sapiens) (UniProt Q9BV23).
T2 sequence (whole entry): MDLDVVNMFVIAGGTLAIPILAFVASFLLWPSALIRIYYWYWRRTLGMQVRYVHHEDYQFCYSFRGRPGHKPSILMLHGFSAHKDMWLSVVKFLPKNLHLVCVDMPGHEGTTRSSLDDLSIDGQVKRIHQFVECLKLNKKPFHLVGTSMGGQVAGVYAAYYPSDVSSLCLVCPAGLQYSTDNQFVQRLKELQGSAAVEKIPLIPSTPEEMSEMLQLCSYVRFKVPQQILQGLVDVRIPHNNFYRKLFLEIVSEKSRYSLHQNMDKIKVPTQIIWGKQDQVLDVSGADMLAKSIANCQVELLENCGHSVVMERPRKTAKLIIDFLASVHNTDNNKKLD
The data set can be described thus: Inhibition of human ABHD6 expressed in HEK293 cells using [3H]2-OG as substrate at 10 uM preincubated for 30 mins followed by substrate addition and measured after 5 mins by liquid scintillation spectroscopy. It counts as cell-based. The note with it: time 35.0 min. The essentials:
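Homogenate (40 µg) of HEK293 cells stably transfected with human ABHD6 or ABHD12, preincubated with compound 30 min at 37 °C in […], 0.1% BSA, pH 7.6. 2-OG 10 µM added for 5 min at 37 °C. Stopped with CHCl3:MeOH; aqueous tritium counted; blanks and nontransfected HEK293 hydrolysis subtracted. Screening at 10 µM.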

Data set [5] concerns MDA-MB-231. The data set can be described thus: Antiproliferative activity against human MDA-MB-231 cells as reduction in cell growth measured after 96 hrs by Celltiter-glo luminescent assay. It counts as functional, cell-based. The note with it: MDA-MB-231, 96 h. The method in brief:
as §1

The target in data set [6] is T3, Fatty-acid amide hydrolase 1 (Mus musculus) (UniProt O08914).
T3 sequence (whole entry): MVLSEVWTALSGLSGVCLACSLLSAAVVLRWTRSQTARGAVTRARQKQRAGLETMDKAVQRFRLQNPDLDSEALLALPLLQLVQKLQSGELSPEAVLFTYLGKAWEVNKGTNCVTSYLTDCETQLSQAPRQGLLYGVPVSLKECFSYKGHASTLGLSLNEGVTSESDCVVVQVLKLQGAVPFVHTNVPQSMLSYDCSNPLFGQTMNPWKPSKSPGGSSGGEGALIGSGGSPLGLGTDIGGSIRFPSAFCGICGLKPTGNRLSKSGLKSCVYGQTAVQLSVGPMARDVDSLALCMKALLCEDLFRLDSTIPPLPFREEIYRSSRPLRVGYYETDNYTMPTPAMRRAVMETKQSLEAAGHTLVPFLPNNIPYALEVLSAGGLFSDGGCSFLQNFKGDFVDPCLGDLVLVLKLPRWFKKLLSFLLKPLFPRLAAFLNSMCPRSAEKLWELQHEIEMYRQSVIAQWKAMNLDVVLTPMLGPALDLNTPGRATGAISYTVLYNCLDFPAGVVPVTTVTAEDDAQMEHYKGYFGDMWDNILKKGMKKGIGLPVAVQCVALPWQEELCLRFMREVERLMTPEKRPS
The data set can be described thus: Inhibition of FAAH in mouse brain membrane up to 30 uM preincubated for 25 mins followed by TAMRA-FP labeling addition and measured after 5 mins by competitive ABPP based analysis. It is filed as cell membranes. The note with it: dose microM <=30, time 30.0 min. The essentials:
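Mouse brain membranes, 4 mg/mL in PBS, preincubated 25 min at 25 °C with compound at 10 µM or a range of concentrations. Labelled 5 min with TAMRA-FP at 125 nM final. Proteins resolved on 11% SDS-PAGE and scanned for fluorescence.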

Data set [7] concerns the target T4, Cannabinoid receptor 2 (Homo sapiens, UniProt P34972). The data set can be described thus: Displacement of [3H]CP55940 from human CB2 receptor incubated for 90 mins by radioligand binding assay. The method in brief: as §2
Data set [8] deals with Cannabinoid receptor 1 (Homo sapiens, UniProt P21554). The data set can be described thus: Displacement of [3H]CP55940 from human CB1 receptor incubated for 90 mins by radioligand binding assay. The essentials: as §2
Chain of Cannabinoid receptor 1 (P21554 whole entry): as the sequence (P21554 whole entry) above
Data set [9] concerns the target T4, Cannabinoid receptor 2. The data set can be described thus: Displacement of [3H]CP55940 from human CB2 receptor at 10 uM incubated for 90 mins by radioligand binding assay. The essentials:
as §2

Data set [10] concerns HCT-116. The data set can be described thus: Antiproliferative activity against human HCT116 cells as reduction in cell growth measured after 96 hrs by Celltiter-glo luminescent assay. It is filed as functional, cell-based. To be noted: HCT-116, 96 h. The essentials: as §1

By IC50 is commonly meant the concentration at which inhibition is half-maximal. Broadly, the inhibition is how much of the control response was suppressed.

Each structure is given as a SMILES string. Calls of active or inactive are those of the source. The rule behind the calls is not given here.

T4 sequence (P34972 whole entry): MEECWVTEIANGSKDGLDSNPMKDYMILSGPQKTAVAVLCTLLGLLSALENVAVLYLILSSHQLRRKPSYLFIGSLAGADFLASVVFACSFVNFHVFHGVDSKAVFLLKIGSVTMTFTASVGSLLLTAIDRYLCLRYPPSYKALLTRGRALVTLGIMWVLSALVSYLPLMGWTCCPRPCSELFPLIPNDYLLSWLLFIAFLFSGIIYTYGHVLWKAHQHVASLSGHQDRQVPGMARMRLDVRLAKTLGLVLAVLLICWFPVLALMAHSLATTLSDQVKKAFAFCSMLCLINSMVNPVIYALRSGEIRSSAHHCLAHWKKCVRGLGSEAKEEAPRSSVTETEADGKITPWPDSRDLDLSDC

On to `O=C(c1ccc(Sc2ccccc2)cc1)C1CCN(C(=O)c2cc(O)ccc2F)CC1`, for which the IC50 was above 100 µM in [1]; 0.868 µM in data set [2]; 43 µM in data set [5]; above 10 µM in [7]; above 10 µM in data set [8]; 5.1 µM in data set [10]. For the same compound, in data set [3], the inhibition at 1.5 h, 10 µM was below 10%. Besides, the inhibition in data set [4] was 40%; in [9], below 10%. For the same compound, the inhibition entry in data set [6] was “inactive”.

As for `O=C(c1ccc(Cc2ccccc2)cc1)C1CCN(C(=O)c2cc(O)ccc2F)CC1`, the IC50 in data set [1] was 20.7 µM; in data set [2] it was 0.844 µM; in [5] it was 25 µM; in [7], above 10 µM; in data set [8] it was above 10 µM; in [10] it was 17 µM. Further, in data set [3], the inhibition at 1.5 h, 10 µM is below 10%. Moreover, the inhibition in data set [4] was 21%; in [9], below 10%. Besides, the inhibition entry in [6] is “inactive”.

As for `O=C(c1ccc(Cc2ccccc2)cc1)C1CCN(C(=O)c2cc(O)c(F)cc2F)CC1`, the IC50 is above 100 µM in data set [1]; 1.23 µM in data set [2]; 65 µM in data set [5]; above 10 µM in data set [7]; above 10 µM in [8]; 5.3 µM in data set [10]. The same compound gave an inhibition at 1.5 h, 10 µM in data set [3] below 10%. For the same compound, the inhibition is 10% in data set [4] and below 10% in [9]. For the same compound, the inhibition result in data set [6] was “inactive”.

`O=C(c1ccc(Sc2ccccc2)cc1)C1CCN(C(=O)c2cc(O)c(F)cc2F)CC1`: the IC50 in [1] is above 100 µM; in [2], 0.568 µM; in data set [5], 63 µM; in data set [7], above 10 µM; in data set [8], above 10 µM; in data set [10] it was 15 µM. In data set [3], this compound showed an inhibition at 1.5 h, 10 µM below 10%. Also, the inhibition in data set [4] was 18%; in data set [9] it was below 10%. Also, the inhibition entry in data set [6] was “inactive”.
